According to ChEMBL document CHEMBL3758101, “Synthesis and biological evaluation of fluorinated 1,5-diarylpyrrole-3-alkoxyethyl ether derivatives as selective COX-2 inhibitors endowed with anti-inflammatory activity” (Eur J Med Chem, 2016):

What was measured:
[1] = tested on: Mus musculus; test: Antinociceptive activity in CD1 albino mouse model of acetic acid-induced visceral pain assessed as number of writhes at 20 mg/kg, po pretreated for 30 mins before acetic acid challenge measured after 5 mins (reference value: 30.5 +/- 1.7); format: functional
[2] = tested on: Rattus norvegicus; test: Antihyperalgesic effect in Sprague-Dawley rat model of monosodium iodoacetate-induced osteoarthritis assessed as withdrawal threshold at 20 mg/kg, ip administered 14 days post MIA challenge measured after 30 mins by paw pressure test (reference value: 37.8 +/- 3.3 g); format: functional
Outline: (§1)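 Male Sprague–Dawley rats (200–250 g). MIA (2 mg/25 µL) was injected into the left tibiotarsal joint on day 0 under 2% isoflurane; controls received 25 µL saline. On day 14 compound or vehicle was given at time 0. Paw pressure threshold (g) was read with an analgesimeter using a blunt conical probe on the dorsal paw at 30, 60, 90 and 120 min. Mean ± s.e.m., 6 rats.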

[3] = tested on: Rattus norvegicus; test: Antiinflammatory activity in Sprague-Dawley rat model of carrageenan-induced […] at 10 mg/kg, po administered 2 hrs post carrageenan challenge measured after 30 mins by […] (reference value: 34.1 +/- 2.3 ml); format: functional
[4] = species on record: Mus musculus; test: Selectivity ratio of IC50 for mouse COX-1 to IC50 for mouse COX-2
Outline: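 In J774 cells, the ratio was taken as COX-1 IC50 over COX-2 IC50. COX-1 activity: 15 min compound pretreatment, then 30 min with 15 µM arachidonic acid. COX-2 activity: 24 h LPS (10 µg/mL) induction with compound. PGE2 was measured by RIA in both; IC50 values came from sigmoidal fits of three experiments.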

[5] = tested on: Mus musculus; test: Antinociceptive activity in CD1 albino mouse model of acetic acid-induced visceral pain assessed as number of writhes at 10 mg/kg, po pretreated for 30 mins before acetic acid challenge measured after 5 mins (reference value: 30.5 +/- 1.7); format: functional
[6] = tested on: Rattus norvegicus; test: Antihyperalgesic effect in Sprague-Dawley rat model of monosodium iodoacetate-induced osteoarthritis assessed as withdrawal threshold at 10 mg/kg, ip administered 14 days post MIA challenge measured after 60 mins by paw pressure test (reference value: 36.1 +/- 3.5 g); format: functional; outline: as §1

With `Cc1c(CCOCCCF)cc(-c2ccc(S(C)(=O)=O)cc2)n1-c1ccc(F)cc1` the Activity [1] was 10.7, the Activity [2] was 51.3 g and the Activity [3] was 51.7 g. The Ratio IC50 [4] was > 14300, the Activity [5] was 11.4 and the Activity [6] was 51.8 g.
